ABHD4 inh – inhibits mouse alpha/beta hydrolase domain 4. inhibition, % at 8.92 µM. purified mABHD4, FP-Rh probe fluorescence polarization. 0.54% of 370,000 active;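 active = inhibition exceeding the mean over every tested compound plus 3 SD, cut at about 30% in these data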
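Assay system: Wild-type mouse ABHD4 protein | Medium: HEPES pH 7.0 buffer, 150 mM NaCl, 0.01% Pluronic F-127 | Incubation: Enzyme–compound pre-incubation 45 min, then probe 60 min, both 25 °C | Technique: Fluorescence polarization with parallel and perpendicular emission, 525/598 nm | Evaluation: % inhibition of FP-Rh probe binding versus controls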
rCAG binder – molecules binding r(CAG) RNA repeats; r(CAG) RNA repeat, TO-PRO-1 dye displacement fluorescence; inhibition, % at 3 µM; 1.3% of 370,000 active; AID 651821;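 active = inhibition above the plate cutoff, the mean of all test compounds on that plate plus 3 SD, cut at about 35% in these data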;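 also: higher means more dye released from RNA so lower well fluorescence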
SIAE primary – blocks human sialic acid acetylesterase. 0.69% of 370,000 active. SIAE FP-Rh probe binding, fluorescence polarization. inhibition, % at 9.66 µM. AID 1053197. Q9HAT2;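 active = inhibition above a cutoff: mean of compounds within the control limits plus 3 SD of those, cut at about 17% in these data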
HTRA1 inhibitor – blocks human HTRA1 serine peptidase; Q92743; recombinant HTRA1, FP-rhodamine activity-based probe, fluorescence polarization; inhibition, % at 5.96 µM; 0.5% of 340,000 active; AID 504803; in the data active = inhibition above about 36%
Target sequence (Q92743 whole entry, looked up): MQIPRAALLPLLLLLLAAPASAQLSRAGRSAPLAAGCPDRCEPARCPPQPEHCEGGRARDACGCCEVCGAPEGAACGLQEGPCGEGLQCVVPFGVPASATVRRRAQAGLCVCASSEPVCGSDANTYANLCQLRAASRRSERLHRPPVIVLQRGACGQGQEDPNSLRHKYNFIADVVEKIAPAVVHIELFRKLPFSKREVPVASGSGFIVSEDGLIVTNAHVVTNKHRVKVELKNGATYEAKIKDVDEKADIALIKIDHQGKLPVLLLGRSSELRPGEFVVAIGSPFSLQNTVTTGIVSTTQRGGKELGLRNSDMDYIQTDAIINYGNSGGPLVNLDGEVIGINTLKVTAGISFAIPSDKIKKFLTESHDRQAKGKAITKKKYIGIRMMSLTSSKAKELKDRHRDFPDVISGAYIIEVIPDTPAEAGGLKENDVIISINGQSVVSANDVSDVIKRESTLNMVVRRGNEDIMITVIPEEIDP
TCR-CD3 inh – inhibitors of human TCR-CD3 interaction | TAMRA-labeled TCR probe fluorescence, biochemical | inhibition, % at 9.4 µM | 0.37% of 360,000 active; in the data active = inhibition above about 19%;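 also: recombinant mutant TCR 2C K166C tagged with TAMRA read by polarization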
rCAG binder conf – r(CAG) RNA repeat binding, confirmation. shares compounds with rCAG binder. inhibition, % at 3 µM. AID 652065. TO-PRO-1 dye displacement fluorescence. 70% of 4,300 active;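 active = inhibition above a per-plate cutoff, the mean inhibition of sample wells plus 3 SD, cut at about 35% in these data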;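 also: loss of TO-PRO-1 fluorescence as compound displaces dye from 1x1 AA loop RNA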
dCAG dye counter – counter-screen for rCAG RNA binders: DNA CAG dye complex inhibitors | shares compounds with rCAG binder | d(CAG) DNA oligo TO-PRO-1 dye displacement, fluorescence | inhibition, % at 3 µM | 94% of 4,300 active | AID 652068;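 active = inhibition above its plate's cutoff, the mean test-well inhibition plus 3 SD, cut at about 4.8% in these data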;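 also: hits displace the dye from DNA and so lower well fluorescence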
dCAG dye DR – disrupts DNA CAG TO-PRO-1 complex in dose response | shares compounds with rCAG binder | IC50, µM | AID 686960 | DNA CAG/GTC duplex TO-PRO-1 dye displacement fluorescence | 20% of 250 active; in the data active = IC50 below about 10 µM
Of the large screens only hits and unclear results are named; the others gave an inactive call (follow-up assays come after a bar, where shown). This is a sample that favours compounds with a hit; in the whole collection about 2.5% have one here.

COc1ccccc1Nc1nc2ccccc2n2cnnc12	rCAG binder 77 | rCAG binder conf inactive | dCAG dye counter inactive
CCOc1cc(-c2sc(Nc3ccc(CC)cc3)n[n+]2-c2ccccc2)ccc1OC	none
Cc1oc2c(C)c3oc(=O)c(CCC(=O)N4CCC(C(=O)NCCC(=O)O)(c5ccccc5)CC4)c(C)c3cc2c1C	rCAG binder 35 | rCAG binder conf 58 | dCAG dye counter 16
O=C(O)C/C(=C\c1ccc(N2CCOCC2)c([N+](=O)[O-])c1)c1nc2ccccc2s1	rCAG binder 45 | rCAG binder conf 41 | dCAG dye counter 16
COc1ccc(NS(=O)(=O)c2cc(NC(=O)CC3CCCC3)ccc2N2CCOCC2)cc1	none
CCOc1ccc(Cc2c(C)[nH]c3ccc(C(=O)O)cc3c2=S)cc1	rCAG binder 36 | rCAG binder conf inactive | dCAG dye counter 7.6
COc1cc(/C=C2\SC(=S)N(Nc3ncc(C(F)(F)F)cc3Cl)C2=O)ccc1O	rCAG binder 53 | rCAG binder conf 63 | dCAG dye counter 32
CC(=O)Nc1cc([N+](=O)[O-])ccc1N1CCOCC1	none
O=C(NNc1c2ccccc2nc2ccccc12)c1ccccc1Cl	none
CCSc1ncc(Cl)c(C(=O)Nc2ccc(S(=O)(=O)Nc3onc(C)c3C)cc2)n1	rCAG binder 54 | rCAG binder conf inactive | dCAG dye counter 6.9
CC1CCCCN1c1nc(-c2ccncc2)nc2ccccc12 (stereo unspecified)	none
O=C(Nc1cc(S(=O)(=O)N2CCCCC2)ccc1Cl)c1ccccc1NS(=O)(=O)c1ccc(F)cc1	rCAG binder 89 | rCAG binder conf 89 | dCAG dye counter 65
O=C(O)CC1(CC(=O)Nc2cc(C(F)(F)F)cc(C(F)(F)F)c2)CCCCC1	rCAG binder 42 (no result: HTRA1 inhibitor) | rCAG binder conf inactive | dCAG dye counter 4.8
CCOc1cc(/C=N/NC(=O)C(N)=O)cc(Br)c1O	rCAG binder 36 | rCAG binder conf inactive | dCAG dye counter inactive
CCCS(=O)(=O)NC(=O)C1(C)CCN(C(=O)c2ccc3c(c2)OCO3)C1 (stereo unspecified)	none (no result: HTRA1 inhibitor)
CN(C)/C=C1\C(=O)N(c2ccc(F)cc2F)C(c2cccnc2)S1(=O)=O (stereo unspecified)	none
Cc1ccc(C(=O)O)cc1-c1ccc(C=C2C(=O)c3ccccc3C2=O)o1	none
CC(C)OC(=O)c1c(NS(=O)(=O)c2ccccc2)sc2c1CCCC2	rCAG binder 35 | rCAG binder conf 50 | dCAG dye counter 14
[S-]c1nnc(-c2ccc(Br)cc2)n1-c1ccccc1.[Zn+2]	none
O=S(=O)(Nc1ccc(S(=O)(=O)N2CCCCC2)cc1)c1ccc(Br)s1	rCAG binder 60.4 | rCAG binder conf 60.5 | dCAG dye counter 15.9
COc1ccc(-c2cc3nc(NCc4ccc(C)cc4C)n(C)c(=O)c3s2)cc1OC	none (no result: HTRA1 inhibitor)
COc1ccc(S(=O)(=O)N2CCCC2)cc1OC	none
C=CCN1C(=O)/C(=C/c2ccc(OC(C)=O)c(OCC)c2[N+](=O)[O-])SC1=S	rCAG binder 80 | rCAG binder conf 42 | dCAG dye counter 12
COc1ccc(/C=C/C(=O)NC(=S)Nc2ccc(S(=O)(=O)Nc3cc(C)on3)cc2)cc1	none
O=C(O)CCn1cc(/C=C/C(=O)c2ccc(Cl)cc2)c(-c2ccc(Br)cc2)n1	rCAG binder 59 | rCAG binder conf 84 | dCAG dye counter 49

Source: PubChem BioAssay
